Results on three compounds are retold here after paper PMC4899092 (Bioorganic & medicinal chemistry letters, 2016).

As usually defined, the IC50 is the concentration needed to halve the response being measured.

The subject of assay [1] is panel of 100 kinases. Briefly: KINOMEscan selectivity over kinase panel. The format is binding. Particulars: KINOMEscan panel of 100 kinases, 10 μM.
Assay [2] addresses Pim1 (Homo sapiens, UniProt P11309). Briefly: KINOMEscan primary screen binding. To be noted: 10 μM; lower numbers indicate stronger hits. Put shortly: (§1)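 Test compound profiled as a single-concentration primary binding screen across a panel of 100 kinases by the KINOMEscan service, at 10 μM. Binding interactions were reported as % Ctrl, with lower values indicating stronger hits. A selectivity score, S(35), was also calculated across the panel.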

The target in assay [3] is Pim3 (Homo sapiens, UniProt Q86V86). Briefly: KINOMEscan primary screen binding. Particulars: 10 μM; lower numbers indicate stronger hits. Put shortly: as §1
The target in assay [4] is CSNK1D (Homo sapiens, UniProt P48730). Briefly: KINOMEscan primary screen binding. Particulars: 10 μM; lower numbers indicate stronger hits. Put shortly: as §1
Chain of CSNK1D (P48730 whole entry): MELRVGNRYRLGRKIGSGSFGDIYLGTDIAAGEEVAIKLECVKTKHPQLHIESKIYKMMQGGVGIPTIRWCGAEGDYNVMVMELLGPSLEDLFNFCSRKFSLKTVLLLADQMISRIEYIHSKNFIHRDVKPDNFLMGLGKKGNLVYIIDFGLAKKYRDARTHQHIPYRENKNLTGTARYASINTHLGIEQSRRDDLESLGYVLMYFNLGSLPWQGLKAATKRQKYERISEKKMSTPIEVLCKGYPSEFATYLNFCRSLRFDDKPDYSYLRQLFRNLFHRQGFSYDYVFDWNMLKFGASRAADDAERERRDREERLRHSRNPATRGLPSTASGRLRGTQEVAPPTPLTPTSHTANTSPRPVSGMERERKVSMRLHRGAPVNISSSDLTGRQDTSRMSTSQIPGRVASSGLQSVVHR
In assay [5] the test system is DU-145 cells. Briefly: Growth inhibition of DU-145 prostate cancer cells. In kind it is cell-based. To be noted: read-out: IC50, growth inhibition of DU-145 cells; human prostate cancer cell line DU-145.

Chain of Pim1 (P11309 whole entry): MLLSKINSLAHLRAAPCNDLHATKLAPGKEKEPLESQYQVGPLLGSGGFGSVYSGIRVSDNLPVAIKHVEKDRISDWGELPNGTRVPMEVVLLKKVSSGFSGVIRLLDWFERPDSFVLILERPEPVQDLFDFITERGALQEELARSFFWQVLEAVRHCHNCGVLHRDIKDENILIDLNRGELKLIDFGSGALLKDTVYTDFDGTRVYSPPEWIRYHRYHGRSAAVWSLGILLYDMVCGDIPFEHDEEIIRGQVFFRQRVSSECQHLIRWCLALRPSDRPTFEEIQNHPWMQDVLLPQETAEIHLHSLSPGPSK

Turning to `O=C1C2=C(C(=O)c3c(O)ccc(O)c31)[C@@H](O)[C@@H](O)[C@@H](O)C2` [Compound 4], in assay [1], the “selectivity score S(35)” value stood at 0.022. In addition, the “% Ctrl Pim1” value in assay [2] was 34 % control. Moreover, in assay [3], the “% Ctrl Pim3” value turned out to be 36 % control. The “% Ctrl CSNK1D” value in assay [4] was 30 % control.
As to `CC(C)C(C)OC1CC(=O)CC2C(=O)c3c(O)ccc(O)c3C(=O)C12` (stereo not drawn) [Compound 7], in assay [5], the 50% inhibitory concentration (IC50) stood at 3.21 µM.
Still for that read-out and setting: for `CC(C)(C)OC1CC(O)CC2C(=O)c3c(O)ccc(O)c3C(=O)C12` (stereo not drawn) [Compound 9] the value was 2.02 µM.
